According to ChEMBL document CHEMBL4325846, “An investigation on 4-thiazolidinone derivatives as dual inhibitors of aldose reductase and protein tyrosine phosphatase 1B, in the search for potential agents for the treatment of type 2 diabetes mellitus and its complications” (Bioorg Med Chem Lett, 2018):
Activity calls are given as the source filed them. The calls are words filed in the database; no cut-off is given here.

Legend:
[1] = target: T1, Aldo-keto reductase family 1 member B1 (Homo sapiens, UniProt P15121); assay: Inhibition of human recombinant aldose reductase expressed in Escherichia coli BL21 (DE3) pLysS assessed as reduction in NADPH oxidation using L-idose as substrate
[2] = target: T2, Tyrosine-protein phosphatase non-receptor type 1 (Homo sapiens, UniProt P18031); assay: Inhibition of human full-length GST-fused PTP1B expressed in bacterial expression system using pNPP as substrate
T2 sequence (P18031 whole entry): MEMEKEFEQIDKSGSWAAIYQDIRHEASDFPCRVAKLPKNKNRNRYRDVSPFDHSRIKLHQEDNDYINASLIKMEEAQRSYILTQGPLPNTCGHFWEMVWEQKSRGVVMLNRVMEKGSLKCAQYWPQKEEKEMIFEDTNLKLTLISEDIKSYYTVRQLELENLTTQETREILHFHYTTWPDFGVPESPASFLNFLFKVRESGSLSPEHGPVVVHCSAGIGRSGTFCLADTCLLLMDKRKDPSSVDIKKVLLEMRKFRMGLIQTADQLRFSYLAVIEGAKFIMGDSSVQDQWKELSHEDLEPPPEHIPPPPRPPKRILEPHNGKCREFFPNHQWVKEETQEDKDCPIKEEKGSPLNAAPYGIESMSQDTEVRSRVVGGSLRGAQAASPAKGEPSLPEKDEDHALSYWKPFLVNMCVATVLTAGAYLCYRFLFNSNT
How it was run: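 Human recombinant PTP1B activity measured with p-nitrophenyl phosphate as substrate and sodium metavanadate as reference inhibitor. IC50 values are reported as mean ± S.E.M.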

[3] = target: T3, Tyrosine-protein phosphatase non-receptor type 1 (Homo sapiens) (UniProt P18031); assay: Reversible inhibition of human full-length GST-fused PTP1B expressed in bacterial expression system using pNPP as substrate after 60 mins
T3 sequence (whole entry): T2 sequence (P18031 whole entry)
How it was run: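 PTP1B was preincubated with a saturating inhibitor concentration for 60 min at 37°C. The mixture was then diluted in assay buffer and residual pNPP-hydrolysing activity was measured.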

[4] = target: T1, Aldo-keto reductase family 1 member B1; assay: Uncompetitive inhibition of human recombinant aldose reductase expressed in Escherichia coli BL21(DE3)pLysS assessed as dissociation constant of enzyme-inhibitor-substrate complex using L-idose as substrate by Morrison's plot analysis
How it was run: (§1)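 Purified human AR (7 mU) activity was measured across inhibitor concentrations at L-idose 2.1, 3.1, 4.1, 8.3 and 16.6 mM. Data were fitted to the Morrison equation to give Ki app at each substrate level. Ki app versus substrate was then fitted by nonlinear regression to a general tight-binding inhibition model.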

[5] = target: T1, Aldo-keto reductase family 1 member B1; assay: Uncompetitive inhibition of human recombinant aldose reductase expressed in Escherichia coli BL21(DE3)pLysS assessed as dissociation constant of enzyme-inhibitor complex using L-idose as substrate by Morrison's plot analysis; how it was run: as §1
[6] = target: T1, Aldo-keto reductase family 1 member B1; assay: Reversible inhibition of human recombinant aldose reductase expressed in Escherichia coli BL21(DE3)pLysS assessed as enzyme activity recovery at 0.25 to 2 uM using L-idose as substrate relative to control; design: scale not given: the % may be the effect or the level left
[7] = target: T2, Tyrosine-protein phosphatase non-receptor type 1; assay: Non-competitive inhibition of human full-length GST-fused PTP1B expressed in bacterial expression system assessed as dissociation constant of enzyme-inhibitor-substrate complex using pNPP as substrate by Michaelis-Menten plot analysis
How it was run: (§2)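 Human recombinant PTP1B with pNPP, rates measured over varied substrate levels at inhibitor 0–30 µM (steps of 10 µM, or 0/3/6/9 µM). Double-reciprocal plots were drawn, and secondary plots of Km/Vmax versus inhibitor concentration were used. Data are mean ± S.E.M. (n = 3).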

[8] = target: T2, Tyrosine-protein phosphatase non-receptor type 1; assay: Non-competitive inhibition of human full-length GST-fused PTP1B expressed in bacterial expression system assessed as dissociation constant of enzyme-inhibitor complex using pNPP as substrate by Michaelis-Menten plot analysis; how it was run: as §2
[9] = target: T2, Tyrosine-protein phosphatase non-receptor type 1; assay: Mixed non-competitive inhibition of human full-length GST-fused PTP1B expressed in bacterial expression system assessed as assessed as dissociation constant of enzyme-inhibitor complex using pNPP as substrate by double reciprocal plot analysis
How it was run: (§3)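 Human recombinant PTP1B with pNPP. Rates were measured over varied substrate levels at inhibitor 0, 2, 4 and 6 µM. […] Data are mean ± S.E.M. (n = 3).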

[10] = target: T2, Tyrosine-protein phosphatase non-receptor type 1; assay: Mixed non-competitive inhibition of human full-length GST-fused PTP1B expressed in bacterial expression system assessed as assessed as dissociation constant of enzyme-inhibitor-substrate complex using pNPP as substrate by double reciprocal plot analysis; how it was run: as §3
[11] = target: T3, Tyrosine-protein phosphatase non-receptor type 1 (Homo sapiens); assay: Inhibition of human full-length GST-fused PTP1B expressed in bacterial expression system at 300 uM using pNPP as substrate relative to control

SMILES: O=C(O)CN1C(=O)/C(=C/c2cccc(OCc3ccccc3)c2)SC1=S
- IC50 [1]: 0.053 µM
- IC50 [2]: 43.1 µM

SMILES: O=C(O)CN1C(=O)/C(=C/c2cccc(OCCc3ccccc3)c2)SC1=S
- IC50 [1]: 0.056 µM
- inhibition [3]: Active
- Ki [4]: 0.0062 µM
- Ki [5]: > 0.3 µM
- Activity [6]: 70%
- Ki [7]: 12 µM
- Ki [8]: 12 µM
- IC50 [2]: 32.5 µM

SMILES: NC(=O)COc1cccc(/C=C2\SC(=S)N(CC(=O)O)C2=O)c1
- IC50 [1]: 0.064 µM
- IC50 [2]: 716 µM

SMILES: O=C(O)CN1C(=O)/C(=C/c2cccc(Oc3ccccc3)c2)SC1=S
- IC50 [1]: 0.025 µM
- IC50 [2]: 86.8 µM

SMILES: COc1cc(/C=C2\SC(=S)N(CC(=O)O)C2=O)ccc1OCC(N)=O
- IC50 [1]: 0.228 µM
- IC50 [2]: 378 µM

SMILES: COc1cccc(/C=C2\SC(=S)N(CC(=O)O)C2=O)c1
- IC50 [1]: 0.078 µM

SMILES: COc1cc(/C=C2\S/C(=N\c3ccccc3)N(CC(=O)O)C2=O)ccc1OCc1ccccc1
- IC50 [1]: 1.41 µM
- Ki [9]: 7.6 µM
- Ki [10]: 40.6 µM
- IC50 [2]: 10.6 µM

SMILES: O=C(O)CN1C(=O)/C(=C/c2ccc(Oc3ccccc3)cc2)SC1=S
- IC50 [1]: 0.06 µM
- IC50 [2]: 63.9 µM

SMILES: O=C(O)CN1C(=O)/C(=C/c2ccc(OCCc3ccccc3)cc2)SC1=S
- IC50 [1]: 0.104 µM
- IC50 [2]: 49.4 µM

SMILES: COc1ccc(/C=C2\SC(=S)N(CC(=O)O)C2=O)cc1OCC(N)=O
- IC50 [1]: 0.139 µM
- IC50 [2]: 679 µM

SMILES: O=C(O)CN1C(=O)/C(=C/C=C/c2ccccc2)SC1=S
- IC50 [1]: 0.125 µM
- IC50 [2]: 171 µM

SMILES: COc1cc(/C=C2\SC(=O)N(CC(=O)O)C2=O)ccc1OCc1ccccc1
- IC50 [1]: 0.323 µM
- IC50 [2]: 151 µM

SMILES: O=C(O)CN1C(=O)/C(=C/c2ccc(OCc3ccccc3)cc2)SC1=S
- IC50 [1]: 0.052 µM
- IC50 [2]: 56 µM

SMILES: NC(=O)COc1ccc(/C=C2\SC(=S)N(CC(=O)O)C2=O)cc1
- IC50 [1]: 0.194 µM
- inhibition [11]: 10%

SMILES: O=C(O)CN1C(=O)S/C(=C\c2ccc(OCCc3ccccc3)cc2)C1=O
- IC50 [1]: 0.364 µM
- IC50 [2]: 63.8 µM

SMILES: COc1cc(/C=C2\SC(=S)N(CC(=O)O)C2=O)ccc1OCc1ccccc1
- IC50 [1]: 0.04 µM
- IC50 [2]: 54.1 µM

SMILES: O=C(O)CN1C(=O)S/C(=C\c2cccc(OCCc3ccccc3)c2)C1=O
- IC50 [1]: 0.276 µM
- inhibition [3]: Active
- Ki [4]: 0.016 µM
- Ki [5]: > 0.5 µM
- Activity [6]: 70%
- Ki [7]: 13.1 µM
- Ki [8]: 13.1 µM
- IC50 [2]: 12.4 µM
